Reference: ChEMBL document CHEMBL5724801, “EUbOPEN Chemogenomics Library - Multiplex” (2024)
Values joined by “and” are separate entries in the source; they are usually repeats but may differ in a detail not shown here. Equal values may be shown once.

Tested on: U2OS
Assay: Multiplex assay against U2OS
Assay type: toxicity, cell-based
Settings: human
Summary of the method: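 Live cells were stained at seeding with Hoechst33342, BioTracker Green Microtubule Cytoskeleton Dye, MitoTracker Red and Annexin V Alexa Fluor 680, then imaged on a CQ1 microscope at 37°C and 5% CO2 after compound addition. CellPathfinder machine-learning gating split cells into Hoechst high-intensity objects or normal cells. Normal cells were split into healthy, pyknosed or fragmented nuclei, and pyknosed cells into mitotic or apoptotic. Tubulin, mitochondrial-mass and membrane-permeability phenotypes are per cents of healthy-nucleus cells.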

[1] = 12 h, 1 µM, compound concentration 1 uM
[2] = 12 h, 10 µM, compound concentration 10 uM
[3] = 24 h, 1 µM, compound concentration 1 uM
[4] = 24 h, 10 µM, compound concentration 10 uM
[5] = 48 h, 1 µM, compound concentration 1 uM
[6] = 48 h, 10 µM, compound concentration 10 uM

## Cc1cc(-c2ccc3c(c2)CC[C@H]3N2CC3(CCN(C(=O)Cc4cn5cc(C)sc5n4)CC3)C2)ncn1 [PF-5190457]
[1]
  Population Apoptotic (%): 82% and 63%
  Population Fragmented Nuclei (%): 24% and 21%
  Population Healthy Nuclei (%): 65% and 66%
  Population Hoechst High Intensity Objects (%): 1% and 0%
  Population Membrane Permeable-Phenotype (%): 7% and 4%
  Population Mitochondria Different-Phenotype (%): 3%
  Population Mitotic Cells (%): 17% and 36%
  Population Normal (%): 98% and 100%
  Population Pyknosed Nuclei (%): 9% and 11%
  Population Tubulin-Different-Phenotype (%): 4% and 3%
  Total Cell Count: 239 and 93
[2]
  Population Apoptotic (%): 61% and 71%
  Population Fragmented Nuclei (%): 18% and 14%
  Population Healthy Nuclei (%): 66% and 74%
  Population Hoechst High Intensity Objects (%): 2% and 1%
  Population Membrane Permeable-Phenotype (%): 7% and 8%
  Population Mitochondria Different-Phenotype (%): 5% and 10%
  Population Mitotic Cells (%): 38% and 28%
  Population Normal (%): 97% and 98%
  Population Pyknosed Nuclei (%): 14% and 11%
  Population Tubulin-Different-Phenotype (%): 5% and 6%
  Total Cell Count: 238 and 126
[3]
  Population Apoptotic (%): 69% and 33%
  Population Fragmented Nuclei (%): 25% and 21%
  Population Healthy Nuclei (%): 66% and 76%
  Population Hoechst High Intensity Objects (%): 1% and 0%
  Population Membrane Permeable-Phenotype (%): 8% and 6%
  Population Mitochondria Different-Phenotype (%): 3% and 1%
  Population Mitotic Cells (%): 30% and 66%
  Population Normal (%): 98% and 99%
  Population Pyknosed Nuclei (%): 8% and 2%
  Population Tubulin-Different-Phenotype (%): 5% and 2%
  Total Cell Count: 282 and 126
[4]
  Population Apoptotic (%): 67% and 84%
  Population Fragmented Nuclei (%): 18%
  Population Healthy Nuclei (%): 72% and 69%
  Population Hoechst High Intensity Objects (%): 2% and 1%
  Population Membrane Permeable-Phenotype (%): 3% and 11%
  Population Mitochondria Different-Phenotype (%): 0% and 8%
  Population Mitotic Cells (%): 32% and 15%
  Population Normal (%): 97% and 98%
  Population Pyknosed Nuclei (%): 9% and 12%
  Population Tubulin-Different-Phenotype (%): 1% and 4%
  Total Cell Count: 295 and 154
[5]
  Population Apoptotic (%): 84% and 66%
  Population Fragmented Nuclei (%): 20% and 16%
  Population Healthy Nuclei (%): 71% and 78%
  Population Hoechst High Intensity Objects (%): 0% and 2%
  Population Membrane Permeable-Phenotype (%): 7% and 4%
  Population Mitochondria Different-Phenotype (%): 4% and 2%
  Population Mitotic Cells (%): 15% and 33%
  Population Normal (%): 99% and 97%
  Population Pyknosed Nuclei (%): 8% and 5%
  Population Tubulin-Different-Phenotype (%): 4% and 2%
  Total Cell Count: 402 and 184
[6]
  Population Apoptotic (%): 74% and 76%
  Population Fragmented Nuclei (%): 16% and 18%
  Population Healthy Nuclei (%): 71%
  Population Hoechst High Intensity Objects (%): 3%
  Population Membrane Permeable-Phenotype (%): 5% and 11%
  Population Mitochondria Different-Phenotype (%): 2% and 6%
  Population Mitotic Cells (%): 25% and 23%
  Population Normal (%): 96%
  Population Pyknosed Nuclei (%): 12% and 10%
  Population Tubulin-Different-Phenotype (%): 3% and 4%
  Total Cell Count: 389 and 217

## C[C@H](N)COC(=O)[C@@H](CCCCN)NC(=O)Cc1c(-c2ccc3ccccc3c2)[nH]c2c1ccc1ccccc12
[1]
  Population Apoptotic (%): 73% and 75%
  Population Fragmented Nuclei (%): 26% and 14%
  Population Healthy Nuclei (%): 66% and 78%
  Population Hoechst High Intensity Objects (%): 3% and 0%
  Population Membrane Permeable-Phenotype (%): 6% and 4%
  Population Mitochondria Different-Phenotype (%): 3% and 2%
  Population Mitotic Cells (%): 26% and 25%
  Population Normal (%): 96% and 99%
  Population Pyknosed Nuclei (%): 6%
  Population Tubulin-Different-Phenotype (%): 3% and 4%
  Total Cell Count: 244 and 128
[2]
  Population Apoptotic (%): 78% and 50%
  Population Fragmented Nuclei (%): 23% and 24%
  Population Healthy Nuclei (%): 69% and 73%
  Population Hoechst High Intensity Objects (%): 2% and 0%
  Population Mitochondria Different-Phenotype (%): 1% and 3%
  Population Mitotic Cells (%): 21% and 50%
  Population Normal (%): 97% and 100%
  Population Pyknosed Nuclei (%): 7% and 1%
  Population Tubulin-Different-Phenotype (%): 3% and 5%
  Total Cell Count: 279 and 106
[3]
  Population Apoptotic (%): 83% and 90%
  Population Fragmented Nuclei (%): 22% and 16%
  Population Healthy Nuclei (%): 68% and 77%
  Population Hoechst High Intensity Objects (%): 2% and 1%
  Population Membrane Permeable-Phenotype (%): 3% and 6%
  Population Mitochondria Different-Phenotype (%): 1%
  Population Mitotic Cells (%): 16% and 10%
  Population Normal (%): 97% and 98%
  Population Pyknosed Nuclei (%): 8% and 5%
  Population Tubulin-Different-Phenotype (%): 2% and 3%
  Total Cell Count: 292 and 170
[4]
  Population Apoptotic (%): 81% and 100%
  Population Fragmented Nuclei (%): 19% and 17%
  Population Healthy Nuclei (%): 73% and 79%
  Population Hoechst High Intensity Objects (%): 2%
  Population Membrane Permeable-Phenotype (%): 5% and 11%
  Population Mitochondria Different-Phenotype (%): 1% and 3%
  Population Mitotic Cells (%): 18% and 0%
  Population Normal (%): 97%
  Population Pyknosed Nuclei (%): 6% and 2%
  Population Tubulin-Different-Phenotype (%): 2% and 6%
  Total Cell Count: 337 and 142
[5]
  Population Apoptotic (%): 79% and 73%
  Population Fragmented Nuclei (%): 16% and 17%
  Population Healthy Nuclei (%): 78% and 73%
  Population Hoechst High Intensity Objects (%): 1% and 2%
  Population Membrane Permeable-Phenotype (%): 2% and 3%
  Population Mitochondria Different-Phenotype (%): 2% and 4%
  Population Mitotic Cells (%): 20% and 26%
  Population Normal (%): 98% and 97%
  Population Pyknosed Nuclei (%): 5% and 8%
  Population Tubulin-Different-Phenotype (%): 2% and 1%
  Total Cell Count: 440 and 231
[6]
  Population Apoptotic (%): 90%
  Population Fragmented Nuclei (%): 14% and 16%
  Population Healthy Nuclei (%): 74% and 77%
  Population Hoechst High Intensity Objects (%): 4%
  Population Membrane Permeable-Phenotype (%): 6% and 16%
  Population Mitochondria Different-Phenotype (%): 1% and 2%
  Population Mitotic Cells (%): 9% and 10%
  Population Normal (%): 95%
  Population Pyknosed Nuclei (%): 10% and 5%
  Population Tubulin-Different-Phenotype (%): 2% and 6%
  Total Cell Count: 505 and 184
